Values after ≈ are worked out from the molar mass of the structure shown.
Key:
[1] = tested on: Mus musculus; assay: In vivo antitumor activity (0.25 mg/Kg) is the measure of tumor growth inhibition of colon 26 murine […] cells.; format: functional
Summary of the method: (§1)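 Colon 26 cells (10^6/mouse) inoculated sc into male CDF1 mice on day 0; drug given iv on day 7. Read-out is percentage tumor growth inhibition versus the untreated group.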

[2] = tested on: HeLa; assay: Concentration required to inhibit the growth of HeLaS3 human uterine cervix carcinoma cells by 50%; format: functional, cell-based
[3] = tested on: Mus musculus; assay: In vivo antitumor activity (0.584 mg/kg) is the measure of tumor growth inhibition of human tumor xenograft DLD-1 (colon) implanted sc in mice.; format: functional
Summary of the method: (§2)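 Tumor fragments (2–3 mm3) implanted sc into female BALB/cA Jcl-nu mice on day 0. A single iv dose was given once tumor volume reached about 100 mm3. Read-out is percentage of maximum tumor growth inhibition versus the untreated group.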

[4] = tested on: Mus musculus; assay: In vivo antitumor activity (0.584 mg/kg) is the measure of tumor growth inhibition of human tumor xenograft NUGC-3 (stomach) implanted sc in mice.; format: functional; summary of the method: as §2
[5] = tested on: Mus musculus; assay: In vivo antitumor activity (0.584 mg/kg) is the measure of tumor growth inhibition of human tumor xenograft WiDr (colon) implanted sc in mice.; format: functional; summary of the method: as §2
[6] = tested on: Mus musculus; assay: In vivo antitumor activity (0.584 mg/kg) is the measure of tumor growth inhibition of human tumor xenograft HCT116 (colon) implanted sc in mice.; format: functional; summary of the method: as §2
[7] = tested on: Mus musculus; assay: In vivo antitumor activity (0.125 mg/Kg) is the measure of tumor growth inhibition of colon 26 murine […] cells.; format: functional; summary of the method: as §1
[8] = tested on: Mus musculus; assay: In vivo antitumor activity (0.5 mg/Kg) is the measure of tumor growth inhibition of colon 26 murine […] cells.; format: functional; summary of the method: as §1
[9] = tested on: Mus musculus; assay: In vivo antitumor activity (0.25 mg/Kg) is the measure of increase in life span of mice bearing P388 murine leukemia cells; 2/2 cured mice (>60-day survivors); format: functional, organism-based
[10] = tested on: P338; assay: In vitro concentration required to inhibit the growth of […] murine leukemia cells by 50%; format: functional, cell-based; conditions: Mus musculus
[11] = Ratio between max dose within 10% body weight loss and tumor growth inhibition; format: functional
Summary of the method: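 Ratio of maximum dose within 10% body weight loss to the dose giving 50% tumor growth inhibition, in sc Colon 26-bearing mice dosed iv.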

[12] = tested on: Mus musculus; assay: In vivo concentration required to inhibit the Colon 26 murine […] cell growth by 50%; format: functional
[13] = tested on: Mus musculus; assay: In vivo antitumor activity is the measure of tumor growth inhibition of Colon 26 murine […] cells.; format: functional
Summary of the method: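 Colon 26 cells (10^6/mouse) inoculated sc into male CDF1 mice on day 0; single iv dose on day 7. Tumor growth inhibition expressed as percentage versus untreated group.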

[14] = tested on: Mus musculus; assay: In vivo antitumor activity (9.81 mg/kg) is the measure of tumor growth inhibition of human tumor xenograft HCT116 (colon) implanted sc in mice.; format: functional, organism-based; summary of the method: as §2
[15] = tested on: Mus musculus; assay: In vivo antitumor activity (9.81 mg/kg) is the measure of tumor growth inhibition of human tumor xenograft WiDr (colon) implanted sc in mice.; format: functional, organism-based; summary of the method: as §2
[16] = tested on: Mus musculus; assay: In vivo antitumor activity (9.81 mg/kg) is the measure of tumor growth inhibition of human tumor xenograft NUGC-3 (stomach) implanted sc in mice.; format: functional, organism-based; summary of the method: as §2
[17] = tested on: Mus musculus; assay: In vivo antitumor activity (9.81 mg/kg) is the measure of tumor growth inhibition of human tumor xenograft DLD-1 (colon) implanted sc in mice.; format: functional, organism-based; summary of the method: as §2

COC(=O)c1c(C(F)(F)F)[nH]c2c(O)cc3c(c12)[C@H](CCl)CN3C(=O)c1cc2cc(NC(=O)c3cc4ccccc4cn3)ccc2[nH]1 (racemic)
TGI [1]: 82% | IC50 [2]: 0.24 ng/mL (≈ 0.363 nM)

CCN(CC)c1ccc2cc(C(=O)Nc3ccc4[nH]c(C(=O)N5C[C@@H](CCl)c6c5cc(OC(=O)Nc5ccccc5)c5[nH]cc(C)c65)cc4c3)oc2c1 [CARZELESIN]
TGI [3]: 79% | TGI [4]: 98% | TGI [5]: 56% | TGI [6]: 82%

COC(=O)c1c(C(F)(F)F)[nH]c2c(O)cc3c(c12)[C@H](CCl)CN3C(=O)c1cc2cc(NC(=O)c3cc4c(OC)cccc4cn3)ccc2[nH]1 (racemic)
TGI [7]: 67% | IC50 [2]: 0.2 ng/mL (≈ 0.289 nM)

COC(=O)c1c(C(F)(F)F)[nH]c2c(O)cc3c(c12)[C@H](CCl)CN3C(=O)c1cc2cc(OC)c(OC)c(OC)c2o1 (racemic)
TGI [8]: 75% | IC50 [2]: 0.12 ng/mL (≈ 0.206 nM)

COC(=O)c1c(C(F)(F)F)[nH]c2c1[C@@]13C[C@@H]1CN(C(=O)c1cc4cc(NC(=O)c5cc6ccccc6o5)ccc4[nH]1)C3=CC2=O (racemic) [listing 1 of 2 here]
ILS [9]: 2/2 cured mice (>60-day survivors)

COC(=O)c1c(C(F)(F)F)[nH]c2c(O)cc3c(c12)[C@H](CCl)CN3C(=O)c1cc2cc(NC(=O)c3cc4c(OC)c(OC)c(OC)cc4[nH]3)ccc2[nH]1
TGI [8]: 95% | IC50 [2]: 0.94 ng/mL (≈ 1.27 nM)

COC(=O)c1c(C(F)(F)F)[nH]c2c1[C@@]13C[C@@H]1CN(C(=O)c1cc4cc(OC)ccc4[nH]1)C3=CC2=O (racemic)
IC50 [10]: 0.23 ng/mL (≈ 0.474 nM)

COC(=O)c1c(C(F)(F)F)[nH]c2c(OC(=O)N3CCN(C)CC3)cc3c(c12)[C@H](CBr)CN3C(=O)c1cc2cc(OC)c(OC)c(OC)c2[nH]1
Ratio [11]: 11.7

COC(=O)c1c(C(F)(F)F)[nH]c2c1[C@@]13C[C@@H]1CN(C(=O)c1cc4cc(NC(=O)c5cc6ccccc6[nH]5)ccc4[nH]1)C3=CC2=O (racemic)
IC50 [10]: 0.86 ng/mL (≈ 1.4 nM) | ILS [9]: 2/2 cured mice (>60-day survivors)

COC(=O)c1c(C(F)(F)F)[nH]c2c(O)cc3c(c12)[C@H](CCl)CN3C(=O)c1cc2cc(NC(=O)c3cc4cc(OC)c(OC)c(OC)c4[nH]3)ccc2[nH]1 (racemic)
TGI [1]: 83% | IC50 [2]: 0.2 ng/mL (≈ 0.27 nM)

COC(=O)c1c(C(F)(F)F)[nH]c2c(OC(=O)N3CCN(C)CC3)cc3c(c12)[C@H](CCl)CN3C(=O)c1cc2cc(NC(=O)c3cc4cc(OC)ccc4o3)ccc2[nH]1.Cl
TGI50 [12]: 0.148 mg/kg | TGI [13]: 86% | Ratio [11]: 6.8

COC(=O)c1c(C(F)(F)F)[nH]c2c1[C@@]13C[C@@H]1CN(C(=O)c1cc4cc(NC(=O)c5cc6ccccc6o5)ccc4[nH]1)C3=CC2=O (racemic) [listing 2 of 2 here]
IC50 [10]: 0.53 ng/mL (≈ 0.862 nM)

COC(=O)c1c(C(F)(F)F)[nH]c2c(O)cc3c(c12)[C@H](CCl)CN3C(=O)c1cc2cc(OC)c(OC)c(OC)c2[nH]1 (racemic)
IC50 [2]: 0.25 ng/mL (≈ 0.43 nM)

COC(=O)c1c(C(F)(F)F)[nH]c2c(O)cc3c(c12)[C@H](CCl)CN3C(=O)c1cc2cc(NC(=O)c3cc4cc(OC)ccc4o3)ccc2[nH]1 (racemic)
TGI [8]: 94% | IC50 [2]: 0.064 ng/mL (≈ 0.094 nM)

COC(=O)c1c(C(F)(F)F)[nH]c2c(O)cc3c(c12)[C@H](CCl)CN3C(=O)c1cc2cc(NC(=O)c3ccc4ccccc4c3)ccc2[nH]1 (racemic)
TGI [8]: 84% | IC50 [2]: 0.22 ng/mL (≈ 0.333 nM)

COC(=O)c1c(C(F)(F)F)[nH]c2c(O)cc3c(c12)[C@H](CCl)CN3C(=O)c1cc2cc(NC(=O)c3cc4cc(OC)c(OC)c(OC)c4o3)ccc2[nH]1 (racemic)
TGI [7]: 74% | IC50 [2]: 0.17 ng/mL (≈ 0.229 nM)

COC(=O)c1c(C(F)(F)F)[nH]c2c1[C@@]13C[C@@H]1CN(C(=O)c1cc4cc(NC(=O)c5cc6ccccc6o5)ccc4[nH]1)C3=CC2=O
Ratio [11]: 4.3

COC(=O)c1c(C(F)(F)F)[nH]c2c(OC(=O)N3CCN(C)CC3)cc3c(c12)[C@H](CCl)CN3C(=O)c1cc2cc(NC(=O)c3cc4ccc(OC)cc4o3)ccc2[nH]1
TGI50 [12]: 0.108 mg/kg | TGI [13]: 89% | Ratio [11]: 4.6

COC(=O)c1[nH]c2c(c1C(=O)OC)[C@@]13C[C@@H]1CN(C(=O)c1cc4cc(NC(=O)c5cc6ccccc6[nH]5)ccc4[nH]1)C3=CC2=O (racemic)
IC50 [10]: 0.31 ng/mL (≈ 0.514 nM)

COC(=O)c1c(C(F)(F)F)[nH]c2c(OC(=O)N3CCN(C)CC3)cc3c(c12)[C@H](CCl)CN3C(=O)c1cc2cc(NC(=O)c3cc4c(OC)c(OC)c(OC)cc4cn3)ccc2[nH]1
TGI50 [12]: 0.13 mg/kg | TGI [13]: 89% | Ratio [11]: 3.9

COC(=O)c1c(C(F)(F)F)[nH]c2c(O)cc3c(c12)[C@H](CCl)CN3C(=O)c1cc2c(OC)c(OC)c(OC)cc2[nH]1 (racemic)
IC50 [2]: 32 ng/mL (≈ 55 nM)

COC(=O)c1c(C(F)(F)F)[nH]c2c(O)cc3c(c12)[C@H](CCl)CN3C(=O)c1cc2cc(NC(=O)c3cc4ccc(OC)cc4o3)ccc2[nH]1 (racemic)
TGI [8]: 94% | IC50 [2]: 0.12 ng/mL (≈ 0.176 nM)

COC(=O)c1c(C(F)(F)F)[nH]c2c(O)cc3c(c12)[C@H](CCl)CN3C(=O)c1cc2cc(NC(=O)c3cnc4ccccc4c3)ccc2[nH]1 (racemic)
TGI [8]: 84% | IC50 [2]: 1.5 ng/mL (≈ 2.27 nM)

COC(=O)c1c(C(F)(F)F)[nH]c2c(O)cc3c(c12)[C@H](CCl)CN3C(=O)c1cc2cc(NC(=O)c3cc4cccc(OC)c4o3)ccc2[nH]1 (racemic)
TGI [8]: 96% | IC50 [2]: 0.51 ng/mL (≈ 0.749 nM)

COC(=O)c1c(C(F)(F)F)[nH]c2c(O)cc3c(c12)[C@H](CCl)CN3C(=O)c1cc2cc(NC(=O)c3cc4ccc(OC)cc4cn3)ccc2[nH]1
TGI [1]: 82% | IC50 [2]: 0.11 ng/mL (≈ 0.159 nM)

COC(=O)c1c(C(F)(F)F)[nH]c2c(O)cc3c(c12)[C@H](CCl)CN3C(=O)c1cc2cc(NC(=O)c3cc4cc(OC)ccc4cn3)ccc2[nH]1 (racemic)
TGI [1]: 90% | IC50 [2]: 0.18 ng/mL (≈ 0.26 nM)

CISPLATIN
TGI [14]: 34% | TGI [15]: 44% | TGI [16]: 87% | TGI [17]: 25%

COC(=O)c1c(C(F)(F)F)[nH]c2c(O)cc3c(c12)[C@H](CCl)CN3C(=O)c1cc2cc(NC(=O)c3cc4ccccc4o3)ccc2[nH]1 (racemic)
TGI [8]: 85% | IC50 [2]: 0.53 ng/mL (≈ 0.814 nM)

COC(=O)c1c(C(F)(F)F)[nH]c2c(OC(=O)N3CCN(C)CC3)cc3c(c12)[C@H](CCl)CN3C(=O)c1cc2cc(NC(=O)c3cc4cc(OC)c(OC)c(OC)c4o3)ccc2[nH]1
TGI50 [12]: 0.0533 mg/kg | TGI [13]: 90% | Ratio [11]: 4.5

COC(=O)c1c(C(F)(F)F)[nH]c2c(O)cc3c(c12)[C@H](CCl)CN3C(=O)c1cc2cc(NC(=O)c3cc4c(OC)cccc4o3)ccc2[nH]1 (racemic)
TGI [8]: 83% | IC50 [2]: 0.87 ng/mL (≈ 1.28 nM)

COC(=O)c1[nH]c2c(c1C(=O)OC)[C@@]13C[C@@H]1CN(C(=O)c1cc4cc(NC(=O)c5cc6ccccc6o5)ccc4[nH]1)C3=CC2=O (racemic)
IC50 [10]: 0.66 ng/mL (≈ 1.09 nM)

COC(=O)c1c(C(F)(F)F)[nH]c2c(O)cc3c(c12)[C@H](CCl)CN3C(=O)c1cc2cc(NC(=O)c3cc4cccc(OC)c4cn3)ccc2[nH]1 (racemic)
TGI [1]: 90% | IC50 [2]: 0.51 ng/mL (≈ 0.737 nM)

COC(=O)c1c(C(F)(F)F)[nH]c2c1[C@@]13C[C@@H]1CN(C(=O)c1cc4cc(OC)c(OC)c(OC)c4[nH]1)C3=CC2=O (racemic)
IC50 [10]: 0.24 ng/mL (≈ 0.44 nM)

COC(=O)c1c(C)[nH]c2c1[C@@]13C[C@@H]1CN(C(=O)c1cc4cc(OC)c(OC)c(OC)c4[nH]1)C3=CC2=O (racemic)
IC50 [10]: 0.34 ng/mL (≈ 0.692 nM)

Reference: ChEMBL document CHEMBL1132709, “Novel cyclopropapyrroloindole derivative (AT-3510) bearing methoxycarbonyl and trifluoromethyl groups” (J Med Chem, 1999)
